Entries after “also recorded” stand apart in the source; their conditions may differ.
Columns and labels:
[1] = Stability in mouse plasma; assay type: in vitro ADME, mouse (strain CD1); conditions: 2 μM, after 4 h
CYP2D6 = CYP2D6 (Homo sapiens, UniProt P10635); test: Human liver microsome CYP inhibition assay, CYP2D6; assay type: biochemical; conditions: human liver microsomes
Outline: (§1)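 Human liver microsomes were mixed with an isoform-specific CYP substrate and either compound or a positive-control inhibitor, then pre-incubated at 37 °C for 30 min. Reactions were started by adding an NADPH-regenerating system.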

CYP3A4 = CYP3A4 (Homo sapiens, UniProt P08684); test: Human liver microsome CYP inhibition assay, CYP3A4; assay type: biochemical; conditions: human liver microsomes
Outline: as §1

[2] = Single-dose pharmacokinetics in mice; assay type: in vivo, male CD1 mice
CYP2C9 = CYP2C9 (Homo sapiens, UniProt P11712); test: Human liver microsome CYP inhibition assay, CYP2C9; assay type: biochemical; conditions: human liver microsomes
Outline: as §1

CYP1A2 = target: T1, CYP1A2 (Homo sapiens, UniProt P05177); test: Human liver microsome CYP inhibition assay, CYP1A2; assay type: biochemical; conditions: human liver microsomes
T1 sequence (P05177 1-516): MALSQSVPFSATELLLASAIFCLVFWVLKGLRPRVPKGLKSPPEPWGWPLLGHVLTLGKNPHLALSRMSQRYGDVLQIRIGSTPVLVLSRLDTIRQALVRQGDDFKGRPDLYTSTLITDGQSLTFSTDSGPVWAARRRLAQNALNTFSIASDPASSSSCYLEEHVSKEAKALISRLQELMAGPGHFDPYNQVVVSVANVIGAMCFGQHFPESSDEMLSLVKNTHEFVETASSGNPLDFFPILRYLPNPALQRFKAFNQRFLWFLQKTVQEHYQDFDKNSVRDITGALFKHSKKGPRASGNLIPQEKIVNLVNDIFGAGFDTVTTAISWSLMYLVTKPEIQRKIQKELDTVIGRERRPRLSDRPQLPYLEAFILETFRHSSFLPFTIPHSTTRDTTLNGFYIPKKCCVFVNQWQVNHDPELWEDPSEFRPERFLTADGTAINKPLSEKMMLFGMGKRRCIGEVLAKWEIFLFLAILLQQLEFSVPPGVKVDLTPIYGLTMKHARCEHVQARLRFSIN
Outline: as §1

[3] = Single-dose safety observation and gross necropsy in rats; assay type: in vivo, male Sprague–Dawley rats
Outline: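 Male Sprague–Dawley rats (n = 3/group) were housed in metabolic cages and fasted overnight, with food returned 4 h post-dose. They received one oral gavage of 100 or 200 mg kg−1 (10 mL kg−1) in 40% DMSO/60% 0.5% methyl cellulose. Animals were monitored for 14 days, with body weight recorded before dosing and on days 7 and 14. Gross necropsy was done after CO2 euthanasia.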

[4] = Bidirectional Caco-2 cell permeability assay; assay type: in vitro ADME; conditions: human
CYP2B6 = target: T2, CYP2B6 (Homo sapiens, UniProt P20813); test: Human liver microsome CYP inhibition assay, CYP2B6; assay type: biochemical; conditions: human liver microsomes
T2 sequence (P20813 1-491): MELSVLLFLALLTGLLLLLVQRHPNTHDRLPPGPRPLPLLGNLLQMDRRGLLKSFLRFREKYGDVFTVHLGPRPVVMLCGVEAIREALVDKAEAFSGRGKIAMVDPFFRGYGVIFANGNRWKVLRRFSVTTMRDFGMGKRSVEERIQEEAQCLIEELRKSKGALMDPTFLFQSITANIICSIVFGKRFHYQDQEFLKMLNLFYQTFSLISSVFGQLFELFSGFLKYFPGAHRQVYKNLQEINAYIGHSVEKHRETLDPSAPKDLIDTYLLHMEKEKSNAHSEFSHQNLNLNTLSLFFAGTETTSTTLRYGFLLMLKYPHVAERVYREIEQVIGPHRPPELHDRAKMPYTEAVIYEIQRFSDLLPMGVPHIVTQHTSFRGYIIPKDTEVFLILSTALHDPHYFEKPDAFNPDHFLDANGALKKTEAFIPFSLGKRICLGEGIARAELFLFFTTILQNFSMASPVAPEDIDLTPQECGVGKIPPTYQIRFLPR
Outline: as §1

[5] = Single-dose pharmacokinetics in rats; assay type: in vivo, male Sprague–Dawley rats; conditions: rats vs mice, oral single dose
Outline: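 Male Sprague–Dawley rats with jugular vein cannulas (n = 3/group) were fasted overnight, with food returned 4 h post-dose. Single oral gavage of 100 or 200 mg kg−1 (10 or 20 mg mL−1; 10 mL kg−1) in 40% DMSO/60% 0.5% methyl cellulose. Cannula blood was drawn at 0.5, 1, 2, 4, 6, 8 and 24 h into K2EDTA, spun to plasma at 5 °C and stored at −70 °C for PK analysis.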

[6] = Plasma protein binding, rapid equilibrium dialysis; assay type: in vitro ADME; conditions: human, pH 7.4
Outline: (§2)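 Equilibrium dialysis (RED): compound was spiked at 2 μM into human or CD1 mouse plasma against PBS pH 7.4. Warfarin served as positive control. Plates were shaken gently at 37 °C for 6 h, and both chambers were quantified by LC–MS to give the unbound fraction.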

CYP2C19 = CYP2C19 (Homo sapiens, UniProt P33261); test: Human liver microsome CYP inhibition assay, CYP2C19; assay type: biochemical; conditions: human liver microsomes
Outline: as §1

HepG2 cells = test: HepG2 cytotoxicity assay; assay type: cell-based, human; conditions: 50 μM
Outline: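 HepG2 cells were kept in DMEM with 10% FBS and penicillin/streptomycin at 37 °C, 5% CO2, seeded ~5000 cells/well and allowed to attach overnight. Serial dilutions of compound in medium were added, with 0.1% DMSO vehicle and terfenadine as positive control. Viability was read by CellTiter-Glo ATP luminescence and normalized to vehicle as % viability per concentration.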

[7] = Single-dose safety observation and gross necropsy in mice; assay type: in vivo, male CD1 mice
Outline: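 Male CD1 mice (n = 3/group) were housed individually in metabolic cages and fasted 4 h, with food returned 2 h post-dose. They received one oral gavage of 25, 50 or 100 mg kg−1 (2.5–10 mg mL−1; 10 mL kg−1) in 40% DMSO/60% 0.5% methyl cellulose. Animals were monitored 14 days and weighed pre-dose and on days 7 and 14. CO2 euthanasia was followed by gross necropsy.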

[8] = Plasma protein binding, rapid equilibrium dialysis; assay type: in vitro ADME, mouse (strain CD1); conditions: CD1, mouse, pH 7.4
Outline: as §2

[9] = Stability in mouse liver microsomes; assay type: in vitro ADME, mouse (strain CD1); conditions: 2 μM, after 2 h
Outline: (§3)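 Compound (2 μM) was incubated at 37 °C with human or CD1 mouse liver microsome suspension. The reaction was initiated by adding NADPH as CYP cofactor.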

[10] = system: Salmonella typhimurium tester strains TA98, TA100, TA1535, TA1537 and Escherichia coli strain WP2 uvrA; test: Ames bacterial reverse mutation assay; conditions: 1.4 × 10^−7 to 2.3 mM
PCFT transporter = target: T3, PCFT transporter (Homo sapiens, UniProt Q96NT5); test: Folate uptake assay in Caco-2 cell monolayers; assay type: cell-based; conditions: Caco-2, pH 5.5, read-out: inhibition of folate uptake
T3 sequence (Q96NT5 1-459): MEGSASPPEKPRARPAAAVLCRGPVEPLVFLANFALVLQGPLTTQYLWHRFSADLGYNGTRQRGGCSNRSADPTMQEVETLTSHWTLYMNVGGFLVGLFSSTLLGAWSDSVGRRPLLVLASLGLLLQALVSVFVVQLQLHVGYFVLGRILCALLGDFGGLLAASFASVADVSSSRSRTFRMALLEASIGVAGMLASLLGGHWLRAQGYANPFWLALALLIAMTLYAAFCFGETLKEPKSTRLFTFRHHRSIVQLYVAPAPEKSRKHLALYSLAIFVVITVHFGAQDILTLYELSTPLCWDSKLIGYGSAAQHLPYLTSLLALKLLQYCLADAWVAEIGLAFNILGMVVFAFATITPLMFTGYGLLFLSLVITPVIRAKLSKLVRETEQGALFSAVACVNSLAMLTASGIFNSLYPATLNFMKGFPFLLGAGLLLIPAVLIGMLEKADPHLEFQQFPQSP
Outline: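 Caco-2 cells were grown in high-glucose DMEM with 10% FBS, penicillin/streptomycin and NEAA, seeded at 3 × 10^4 cells/well and differentiated 8–10 days. Monolayers were pre-incubated 30 min at 37 °C in HBSS/10 mM MES pH 5.5 with compound (50 μM), pemetrexed or DMSO, then exposed 6 min to 10 nM [3H]folic acid ± inhibitor. Uptake was counted by scintillation, normalized to BCA protein and expressed as % of vehicle. Run in duplicate.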

[11] = Stability in human plasma; assay type: in vitro ADME; conditions: 2 μM, after 4 h
[12] = Stability in human liver microsomes; assay type: in vitro ADME; conditions: 2 μM, after 2 h
Outline: as §3

C. elegans strain N2 = test: C. elegans lifespan assay; assay type: in vivo; conditions: for maximal lifespan: untreated 27 d
[13] = target: cloned hERG potassium channels (Homo sapiens, UniProt Q12809); test: hERG assay, automated patch clamp; assay type: cell-based
Outline: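 Automated parallel patch clamp (QPatch II) was run at room temperature on HEK293 cells expressing KCNH2. Compound was applied at 0.1, 1, 10 and 100 μM (n ≥ 3), at least 6 min per concentration, from DMSO stocks diluted into HEPES-buffered saline. Cisapride 0.05 μM served as positive control. % current inhibition came from steady-state currents before and after each application.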

CYP2C8 = target: T4, CYP2C8 (Homo sapiens, UniProt P10632); test: Human liver microsome CYP inhibition assay, CYP2C8; assay type: biochemical; conditions: human liver microsomes
T4 sequence (P10632 1-490): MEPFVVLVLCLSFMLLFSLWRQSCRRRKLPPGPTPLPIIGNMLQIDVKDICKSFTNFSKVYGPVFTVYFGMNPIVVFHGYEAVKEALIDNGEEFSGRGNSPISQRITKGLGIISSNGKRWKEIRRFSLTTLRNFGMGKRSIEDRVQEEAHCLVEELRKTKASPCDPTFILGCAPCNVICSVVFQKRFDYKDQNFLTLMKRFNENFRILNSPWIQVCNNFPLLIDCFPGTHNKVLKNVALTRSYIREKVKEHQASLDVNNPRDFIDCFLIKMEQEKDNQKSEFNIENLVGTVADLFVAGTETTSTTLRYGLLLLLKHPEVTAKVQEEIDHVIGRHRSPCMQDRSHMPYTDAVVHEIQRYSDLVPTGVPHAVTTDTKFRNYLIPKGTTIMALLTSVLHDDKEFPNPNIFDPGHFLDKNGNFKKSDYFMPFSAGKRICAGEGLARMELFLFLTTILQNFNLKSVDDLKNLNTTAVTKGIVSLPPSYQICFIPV
Outline: as §1

[14] = male, CD1, mouse, plasma, po, 100 mg/kg
[15] = monitored 14 days after single oral dose
[16] = continuous exposure, 50 and 100 μM

CYP3A4, sequence (P08684 whole entry): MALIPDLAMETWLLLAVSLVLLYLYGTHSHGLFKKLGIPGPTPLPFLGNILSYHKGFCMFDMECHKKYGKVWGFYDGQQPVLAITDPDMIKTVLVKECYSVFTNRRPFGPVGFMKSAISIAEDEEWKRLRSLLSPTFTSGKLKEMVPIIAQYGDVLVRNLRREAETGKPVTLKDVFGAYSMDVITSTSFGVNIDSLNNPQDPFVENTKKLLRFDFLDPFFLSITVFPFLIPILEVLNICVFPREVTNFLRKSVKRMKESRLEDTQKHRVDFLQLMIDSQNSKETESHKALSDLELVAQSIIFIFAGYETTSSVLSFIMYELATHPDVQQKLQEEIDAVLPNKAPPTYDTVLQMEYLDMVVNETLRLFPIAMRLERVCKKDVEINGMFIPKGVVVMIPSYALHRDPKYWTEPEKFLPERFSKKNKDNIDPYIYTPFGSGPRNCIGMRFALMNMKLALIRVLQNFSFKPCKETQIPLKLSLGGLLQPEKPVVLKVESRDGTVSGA
CYP2C9, sequence (P11712 whole entry): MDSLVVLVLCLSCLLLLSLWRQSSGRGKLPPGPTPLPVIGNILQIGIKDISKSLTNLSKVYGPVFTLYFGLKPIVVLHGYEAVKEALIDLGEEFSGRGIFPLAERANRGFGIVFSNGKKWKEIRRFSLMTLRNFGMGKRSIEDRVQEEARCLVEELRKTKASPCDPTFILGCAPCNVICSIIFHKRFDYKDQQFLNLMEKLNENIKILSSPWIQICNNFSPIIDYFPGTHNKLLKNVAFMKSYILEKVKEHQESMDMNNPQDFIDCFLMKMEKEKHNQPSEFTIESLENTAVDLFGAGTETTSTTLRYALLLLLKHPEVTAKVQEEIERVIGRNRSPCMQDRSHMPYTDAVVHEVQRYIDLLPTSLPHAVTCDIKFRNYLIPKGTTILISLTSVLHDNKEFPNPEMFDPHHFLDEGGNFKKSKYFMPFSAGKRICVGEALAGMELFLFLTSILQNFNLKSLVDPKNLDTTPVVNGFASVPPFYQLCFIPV
CYP2D6, sequence (P10635 whole entry, canonical isoform): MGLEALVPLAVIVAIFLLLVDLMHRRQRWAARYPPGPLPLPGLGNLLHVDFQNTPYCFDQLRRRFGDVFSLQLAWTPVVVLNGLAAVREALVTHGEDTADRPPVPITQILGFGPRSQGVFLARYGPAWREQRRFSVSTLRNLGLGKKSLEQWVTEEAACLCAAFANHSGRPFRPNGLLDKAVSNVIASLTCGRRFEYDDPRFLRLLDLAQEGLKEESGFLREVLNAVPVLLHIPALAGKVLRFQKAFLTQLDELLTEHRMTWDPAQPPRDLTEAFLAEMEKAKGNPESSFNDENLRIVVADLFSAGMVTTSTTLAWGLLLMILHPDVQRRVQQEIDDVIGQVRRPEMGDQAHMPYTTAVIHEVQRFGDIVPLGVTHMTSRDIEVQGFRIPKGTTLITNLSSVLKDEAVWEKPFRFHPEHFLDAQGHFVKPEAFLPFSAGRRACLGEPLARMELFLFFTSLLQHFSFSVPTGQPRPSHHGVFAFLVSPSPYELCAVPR
CYP2C19, sequence (P33261 whole entry): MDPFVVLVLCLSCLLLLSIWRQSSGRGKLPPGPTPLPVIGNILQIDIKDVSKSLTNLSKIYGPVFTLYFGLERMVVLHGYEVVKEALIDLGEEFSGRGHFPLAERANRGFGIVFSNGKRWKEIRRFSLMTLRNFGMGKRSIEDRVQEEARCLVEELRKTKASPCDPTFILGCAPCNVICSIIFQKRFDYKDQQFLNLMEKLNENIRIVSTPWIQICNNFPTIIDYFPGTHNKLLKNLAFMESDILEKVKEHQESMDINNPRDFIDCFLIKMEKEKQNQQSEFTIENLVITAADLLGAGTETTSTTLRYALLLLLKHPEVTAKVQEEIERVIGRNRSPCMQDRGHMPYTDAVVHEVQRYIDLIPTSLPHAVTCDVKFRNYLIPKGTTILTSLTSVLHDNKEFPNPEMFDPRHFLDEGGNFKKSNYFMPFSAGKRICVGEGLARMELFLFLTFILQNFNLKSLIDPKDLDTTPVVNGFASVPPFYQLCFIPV
cloned hERG potassium channels, sequence (Q12809 whole entry): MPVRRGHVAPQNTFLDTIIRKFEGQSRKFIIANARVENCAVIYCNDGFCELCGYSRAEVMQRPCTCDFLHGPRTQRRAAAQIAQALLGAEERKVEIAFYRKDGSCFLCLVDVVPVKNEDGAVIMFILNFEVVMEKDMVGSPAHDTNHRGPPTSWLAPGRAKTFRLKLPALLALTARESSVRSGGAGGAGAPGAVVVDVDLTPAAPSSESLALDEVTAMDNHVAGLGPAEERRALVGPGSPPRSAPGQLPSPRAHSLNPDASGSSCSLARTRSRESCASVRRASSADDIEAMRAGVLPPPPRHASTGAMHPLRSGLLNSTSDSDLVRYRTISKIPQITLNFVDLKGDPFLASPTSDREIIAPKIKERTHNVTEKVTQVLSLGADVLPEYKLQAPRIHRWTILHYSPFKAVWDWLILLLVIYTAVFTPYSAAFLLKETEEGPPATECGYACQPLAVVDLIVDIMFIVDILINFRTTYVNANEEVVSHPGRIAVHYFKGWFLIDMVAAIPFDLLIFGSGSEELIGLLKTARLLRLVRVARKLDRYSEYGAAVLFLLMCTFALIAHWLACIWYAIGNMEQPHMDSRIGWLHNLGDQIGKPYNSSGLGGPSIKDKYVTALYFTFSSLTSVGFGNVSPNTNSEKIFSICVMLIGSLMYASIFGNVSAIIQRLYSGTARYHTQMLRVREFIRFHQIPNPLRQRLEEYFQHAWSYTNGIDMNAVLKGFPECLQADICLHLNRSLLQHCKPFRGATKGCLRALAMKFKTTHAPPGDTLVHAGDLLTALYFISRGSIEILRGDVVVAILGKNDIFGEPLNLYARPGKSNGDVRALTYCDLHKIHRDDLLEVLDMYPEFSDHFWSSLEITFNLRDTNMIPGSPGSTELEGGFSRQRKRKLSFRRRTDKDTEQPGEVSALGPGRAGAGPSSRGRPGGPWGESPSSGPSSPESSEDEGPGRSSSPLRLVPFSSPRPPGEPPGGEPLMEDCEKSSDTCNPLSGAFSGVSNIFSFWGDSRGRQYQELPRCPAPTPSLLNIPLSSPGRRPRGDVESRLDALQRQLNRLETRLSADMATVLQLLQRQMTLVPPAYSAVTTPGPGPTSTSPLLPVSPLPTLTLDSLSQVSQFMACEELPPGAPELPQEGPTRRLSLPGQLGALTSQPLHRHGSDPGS

## CC(=O)N1CCC(C(=O)N2CCN3C(=O)c4cc(-c5ccccc5)ccc4NC(=O)C3C2)CC1 (centres unmarked) [MPOL_B_1, 13-(1-acetylpiperidine-4-carbonyl)-5-phenyl-1,9,13-triazatricyclo[9.4.0.03,8]pentadeca-3(8),4,6-triene-2,10-dione]
[1]
  Stability in mouse plasma: >90% after 4 h
CYP2D6
  inhibition at 5 min, 50 µM: 16.9%
CYP3A4
  inhibition at 5 min, 50 µM: 22.5%
[2]; collected 24 hours after oral administration
  concentration of the drug in fecal samples: 5 to 10 mg/g
[2]; [14]
  AUC(0-t): 2380 ± 1180 ng·h/mL
  Cmax: 416 ± 67 ng/mL
  Tmax: 1.7 ± 0.6 h
  half-life: 5.7 ± 4.1 h
[2]; mice, oral gavage 25, 50 and 100 mg kg^−1
  systemic bioavailability (dose proportionality of AUC): became saturated at doses of 50 mg kg^−1 and above
CYP2C9
  inhibition at 5 min, 50 µM: 11.4%
CYP1A2
  inhibition at 5 min, 50 µM: 5.2%
[3]; group 1, 100 mg kg^−1
  gross necropsy: enlarged stomach and caecum and blood in the abdominal cavity
[3]; highest dose (200 mg kg^−1)
  gross necropsy: no organ pathologies or other abnormalities
[3]; [15]
  body weight loss: no significant body weight loss
  signs of illness: no signs of illness
[4]
  Papp A→B at 2 h, 10 μM: 0.37 ×10⁻⁶ cm/s
  Papp B→A at 2 h, 10 μM: 7.17 ×10⁻⁶ cm/s
CYP2B6
  inhibition at 5 min, 50 µM: 0%
[5]
  systemic bioavailability in rats, times lower than in mice: approximately 10 times
[6]
  fraction unbound at 6 h, 2 μM: 0.525 ± 0.08
CYP2C19
  inhibition at 5 min, 50 µM: 19.4%
HepG2 cells
  Hep2 cells cytotoxicity: Not significant
[7]; group 2, 50 mg kg^−1
  gross necropsy: had an enlarged stomach when gross necropsy was performed, and another from the same group had dark patches on the lungs
[7]; highest dose (100 mg kg^−1)
  gross necropsy: no organ pathologies or other abnormalities; also recorded: No abnormalities
[7]; [15]
  body weight loss: no significant body weight loss
  signs of illness: no signs of illness
[8]
  fraction unbound at 6 h, 2 μM: 0.294 ± 0.059
[9]
  Stability in mouse microsomes: 83% after 2 h
[10]
  Ames mutagenicity test: Not mutagenic
PCFT transporter
  inhibition at 50 µM: 42%
[11]
  Stability in human plasma: >90% after 4 h
[12]
  Stability in human microsomes: >90% after 2 h
C. elegans strain N2; 50 μM
  maximal lifespan: 35 days
C. elegans strain N2; 100 μM
  maximal lifespan: 35 days
C. elegans strain N2; C. elegans
  increase of lifespan: up to 30%
C. elegans strain N2; [16]
  longer maximal lifespan: ~30%
  longer mean lifespan: ~30%
[13]
  IC50: 87 µM
CYP2C8
  inhibition at 5 min, 50 µM: 4.9%

## Cc1ccc(NC(=O)N2Cc3[nH]cnc3C[C@H]2c2nc(-c3ccc4c(c3)OCO4)no2)cc1 [MPOL_D_1, (6S)-6-[3-(2H-1,3-benzodioxol-5-yl)-1,2,4-oxadiazol-5-yl]-N-(4-methylphenyl)3H,4H,5H,6H,7H-imidazo[4,5-c]pyridine-5-carboxamide]
C. elegans strain N2; dose range 1–100 μM, compared with MPOL_B_1
  effect on lifespan: did not exhibit similar effects

## Nc1nc2[nH]cc(CCc3ccc(C(=O)N[C@@H](CCC(=O)O)C(=O)O)cc3)c2c(=O)[nH]1 [pemetrexed, reference compound]
PCFT transporter
  inhibition at 50 µM: 62%

Reference: article PMC12777986 (RSC Medicinal Chemistry, 2025)
